In ChEMBL document CHEMBL4680287, “Ibrexafungerp: An orally active β-1,3-glucan synthesis inhibitor” (Bioorg Med Chem Lett, 2021):
In brackets after ≈: the same amount, converted by molar mass.

Tests used:
Aspergillus fumigatus [1] = experiment: Antifungal activity against Aspergillus fumigatus MF5668 infected in DBA/2N mouse assessed as mean survival time at 0.125 mg/kg, ip bid administered for 7 days starting from 15 to 30 mins post infection and measured up to 21 days; assay type: functional; conditions: time 7 day
In short: (§1)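 DBA/2N mice were challenged IV with A. fumigatus MF5668 at 6.7 x 10^5 CFU/mouse, then dosed IP twice daily for 7 days. Survival was followed over a 21-day model, and mean survival time in days was recorded per dose group. A sham-treated control group was run alongside.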

Aspergillus fumigatus [2] = experiment: Antifungal activity against Aspergillus fumigatus MF5668 infected in ip dosed DBA/2N mouse assessed as 50% mouse survival administered bid administered for 7 days starting from 15 to 30 mins post infection and measured up to 21 days; conditions: 168 h
Candida albicans [3] = experiment: Antifungal activity against Candida albicans MY1055 infected in DBA/2 mouse model of disseminated candidiasis assessed as reduction in fungal burden in kidney by measuring log change in colony forming units at 0.5 mg/kg, ip bid for 7 days by TOKA; assay type: functional; conditions: time 7 day
In short: (§2)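 Murine disseminated candidiasis model (TOKA) in mice challenged with C. albicans MY1055 at 2.44 x 10^4 CFU/mouse. Dosed PO, or IP where stated. Kidneys collected aseptically 7 days after challenge and CFUs/g counted. Change in log CFU/g is relative to sham-treated controls; significance by two-tailed t test. Clearance is the percentage of kidneys below the detection limit.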

Aspergillus fumigatus [4] = experiment: Antifungal activity against Aspergillus fumigatus MF5668 infected in ip dosed DBA/2N mouse assessed as 90% mouse survival administered bid administered for 7 days starting from 15 to 30 mins post infection and measured up to 21 days; assay type: functional; conditions: 168 h, time 7 day
Aspergillus fumigatus [5] = experiment: Antifungal activity against Aspergillus fumigatus MF5668 infected in DBA/2N mouse assessed as mean survival time at 0.03 mg/kg, ip bid administered for 7 days starting from 15 to 30 mins post infection and measured up to 21 days; assay type: functional; conditions: time 7 day; in short: as §1
Candida albicans [6] = experiment: Antifungal activity against Candida albicans MY1055 infected in DBA/2 mouse model of disseminated candidiasis assessed as reduction in fungal burden in kidney by measuring log change in colony forming units at […], po bid for 7 days by TOKA; assay type: functional; conditions: time 7 day; in short: as §2
[7] = Inhibition of beta-1,3-glucan synthase in Candida albicans MY1055 microsomal membrane assessed as inhibition of TCA-insoluble material formation using UDP-[3H]-glucose as substrate incubated for 2 hrs in presence of GTP by radioactivity-based assay; assay type: microsomes, Microsome
In short: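 GS IC50 measured using Candida albicans MY1055 microsomal membrane fragments as the enzyme source.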

Candida albicans [8] = experiment: Antifungal activity against Candida albicans MY1055 infected in DBA/2 mouse model of disseminated candidiasis assessed as reduction in fungal burden in kidney by measuring log change in colony forming units at 0.0078 mg/kg, ip bid for 7 days by TOKA; assay type: functional; conditions: time 7 day; in short: as §2
Aspergillus fumigatus [9] = experiment: Antifungal activity against Aspergillus fumigatus MF5668 assessed inhibition of fungal growth by measuring morphological changes measured after 24 hrs by microscopy; assay type: functional; conditions: read-out: MEC
In short: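 Microdilution per CLSI protocols in RPMI medium. Read-out is the minimum effective concentration (MEC). Run without serum and with 50% human serum.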

Candida albicans [10] = experiment: Antifungal activity against Candida albicans MY1055 infected in DBA/2 mouse model of disseminated candidiasis assessed as reduction in fungal burden in kidney by measuring log change in colony forming units at 0.03 mg/kg, po bid for 7 days by TOKA; assay type: functional; conditions: time 7 day; in short: as §2
Aspergillus fumigatus [11] = experiment: Antifungal activity against Aspergillus fumigatus MF5668 infected in DBA/2N mouse assessed as mouse survival at 0.03 mg/kg, ip bid administered for 7 days starting from 15 to 30 mins post infection and measured up to 21 days relative to control; assay type: functional; conditions: 168 h, time 7 day
In short: (§3)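 DBA/2N mice were infected IV with A. fumigatus MF5668 (6.7 x 10^5 CFU/mouse) and treated IP bid for 7 days. Percent survival per dose group was scored at the end of the 21-day survival model and compared with the sham-treated control group.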

Candida albicans [12] = experiment: Antifungal activity against Candida albicans MY1055 infected in ip dosed DBA/2 mouse model of disseminated candidiasis assessed as reduction in fungal burden in kidney administered bid for 7 days by TOKA; assay type: functional; conditions: 168 h, time 7 day; in short: as §2
Candida albicans [13] = experiment: Antifungal activity against Candida albicans MY1055 assessed as fungal growth inhibition measured after 24 hrs in presence of 50% mouse serum by liquid microdilution method; assay type: functional
In short: (§4)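 Broth microdilution per CLSI protocols in RPMI medium. Read-out is the MIC, the lowest concentration completely inhibiting fungal growth. Run without serum and with added serum.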

Candida albicans [14] = experiment: Antifungal activity against Candida albicans MY1055 infected in DBA/2 mouse model of disseminated candidiasis assessed as reduction in fungal burden in kidney by measuring log change in colony forming units at 0.125 mg/kg, po bid for 7 days by TOKA; assay type: functional; conditions: time 7 day; in short: as §2
Aspergillus fumigatus [15] = experiment: Antifungal activity against Aspergillus fumigatus MF5668 infected in DBA/2N mouse assessed as mouse survival at 2 mg/kg, ip bid administered for 7 days starting from 15 to 30 mins post infection and measured up to 21 days relative to control; assay type: functional; conditions: 168 h, time 7 day; in short: as §3
Aspergillus fumigatus [16] = experiment: Antifungal activity against Aspergillus fumigatus MF5668 infected in DBA/2N mouse assessed as mouse survival at 0.5 mg/kg, ip bid administered for 7 days starting from 15 to 30 mins post infection and measured up to 21 days relative to control; assay type: functional; conditions: 168 h, time 7 day; in short: as §3
Aspergillus fumigatus [17] = experiment: Antifungal activity against Aspergillus fumigatus MF5668 infected in DBA/2N mouse assessed as mouse survival at 0.125 mg/kg, ip bid administered for 7 days starting from 15 to 30 mins post infection and measured up to 21 days relative to control; assay type: functional; conditions: 168 h, time 7 day; in short: as §3
Candida albicans [18] = experiment: Antifungal activity against Candida albicans MY1055 infected in DBA/2 mouse model of disseminated candidiasis assessed as reduction in fungal burden in kidney by measuring log change in colony forming units at 0.03 mg/kg, ip bid for 7 days by TOKA; assay type: functional; conditions: time 7 day; in short: as §2
Candida albicans [19] = experiment: Antifungal activity against Candida albicans MY1055 infected in DBA/2 mouse model of disseminated candidiasis assessed as reduction in fungal burden in kidney by measuring log change in colony forming units at 0.125 mg/kg, ip bid for 7 days by TOKA; assay type: functional; conditions: time 7 day; in short: as §2
Candida albicans [20] = experiment: Antifungal activity against Candida albicans MY1055 assessed as fungal growth inhibition measured after 24 hrs by liquid microdilution method; assay type: functional; in short: as §4

CC[C@H](C)C[C@H](C)CCCCCCCCC(=O)N[C@H]1C[C@@H](O)[C@@H](NCCN)NC(=O)[C@@H]2[C@@H](O)CCN2C(=O)[C@H]([C@H](O)CCN)NC(=O)[C@H]([C@H](O)[C@@H](O)c2ccc(O)cc2)NC(=O)[C@@H]2C[C@@H](O)CN2C(=O)[C@H]([C@@H](C)O)NC1=O [CASPOFUNGIN]
MST (Aspergillus fumigatus [1]): 14.7 days | ED50 (Aspergillus fumigatus [2]): 0.07 mg/kg | Activity (Candida albicans [3]): -3.96 deltalog10CFU | ED90 (Aspergillus fumigatus [4]): 0.83 mg/kg | MST (Aspergillus fumigatus [5]): 13.1 days | Activity (Candida albicans [6]): -4.2 deltalog10CFU | IC50 [7]: 0.001 µg/mL | Activity (Candida albicans [8]): -3.62 deltalog10CFU | minimal effective concentration (Aspergillus fumigatus [9]): < 0.03 µg/mL | Activity (Candida albicans [10]): -2.3 deltalog10CFU | survival at 0.03 mg/kg (Aspergillus fumigatus [11]): 50% | ED99 (Candida albicans [12]): < 0.0001 mg/kg | MIC (Candida albicans [13]): 0.25 µg/mL | Activity (Candida albicans [14]): -4.2 deltalog10CFU | survival at 2 mg/kg (Aspergillus fumigatus [15]): 90% | survival at 0.5 mg/kg (Aspergillus fumigatus [16]): 90% | survival at 0.125 mg/kg (Aspergillus fumigatus [17]): 60% | Activity (Candida albicans [18]): -3.28 deltalog10CFU | Activity (Candida albicans [19]): -4 deltalog10CFU | MIC (Candida albicans [20]): 0.06 µg/mL (≈ 0.0549 µM)
